# Assay results: ChEMBL document CHEMBL1148485, “Synthesis and biological evaluation of new selective cytotoxic cyclolignans derived from podophyllotoxin” (J Med Chem, 2004)
# Tests used:
# A549 = experiment: In vitro cytotoxicity against A-549 (human lung carcinoma) cell line.; type: functional, cell-based; conditions: Homo sapiens, A549
# HeLa [1] = experiment: Tested for effect of compound on G2/M cell cycle phase and apoptosis in HeLa cells at a dose of 10E-6 for 48 hr; type: functional, Homo sapiens
# Summary of the method: (§1)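 HeLa cells were grown in DMEM with 10% heat-inactivated FCS and 2 mM L-glutamine at 37 °C in 5% CO2. They were exposed to 10^-6 to 10^-8 M for 24, 48 or 72 h. Then (3-5)×10^5 cells were fixed overnight in 70% ethanol at 4 °C, PBS-washed, and given 1 mg/mL RNase A plus 20 µg/mL propidium iodide for 1 h at room temperature. DNA content was read by flow cytometry. Sub-G1 (hypodiploid) % counted as apoptotic. Untreated controls were run in parallel. Representative of three independent experiments.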
# HT-29 = experiment: In vitro cytotoxicity against HT-29 (human colon carcinoma) cell line.; type: functional, cell-based; conditions: Homo sapiens, HT-29
# HeLa [2] = experiment: Tested for effect of compound on Sub-G1 cell cycle phase and apoptosis in HeLa cells at a dose of 10E-6 for 24 hr; type: functional, Homo sapiens
# Summary of the method: (§2)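 HeLa cells grown in DMEM with 10% heat-inactivated FCS, 2 mM L-glutamine, penicillin and gentamicin at 37 °C, 5% CO2. Exposed to compound at 10^-6 to 10^-8 M for 24, 48 or 72 h, untreated controls run in parallel. (3-5) × 10^5 cells fixed overnight in 70% ethanol at 4 °C, then RNase A plus propidium iodide. Phase fractions measured by flow cytometry, with sub-G1 (hypodiploid) cells counted as apoptotic. Three independent experiments.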
# HeLa [3] = experiment: Tested for effect of compound on Sub-G1 cell cycle phase and apoptosis in HeLa cells at a dose of 10E-6 for 48 hr; type: functional, Homo sapiens; summary of the method: as §2
# HeLa [4] = experiment: Tested for effect of compound on Sub-G1 cell cycle phase and apoptosis in HeLa cells at a dose of 10E-6 for 72 hr; type: functional, Homo sapiens; summary of the method: as §2
# HeLa [5] = experiment: Tested for effect of compound on Sub-G1 cell cycle phase and apoptosis in HeLa cells at a dose of 10E-7 for 24 hr; type: functional, Homo sapiens; summary of the method: as §2
# HeLa [6] = experiment: Tested for effect of compound on Sub-G1 cell cycle phase and apoptosis in HeLa cells at a dose of 10E-7 for 48 hr; type: functional, Homo sapiens; summary of the method: as §2
# HeLa [7] = experiment: Tested for effect of compound on Sub-G1 cell cycle phase and apoptosis in HeLa cells at a dose of 10E-7 for 72 hr; type: functional, Homo sapiens; summary of the method: as §2
# HeLa [8] = experiment: Tested for effect of compound on Sub-G1 cell cycle phase and apoptosis in HeLa cells at a dose of 10E-8 for 24 hr; type: functional, Homo sapiens; summary of the method: as §2
# HeLa [9] = experiment: Tested for effect of compound on Sub-G1 cell cycle phase and apoptosis in HeLa cells at a dose of 10E-8 for 48 hr; type: functional, Homo sapiens; summary of the method: as §2
# HeLa [10] = experiment: Tested for effect of compound on Sub-G1 cell cycle phase and apoptosis in HeLa cells at a dose of 10E-8 for 72 hr; type: functional, Homo sapiens; summary of the method: as §2
# HeLa [11] = experiment: Tested for effect of compound on G2/M cell cycle phase and apoptosis in HeLa cells at a dose of 10E-8 for 24 hr; type: functional, Homo sapiens; summary of the method: as §2
# HeLa [12] = experiment: Tested for effect of compound on G2/M cell cycle phase and apoptosis in HeLa cells at a dose of 10E-8 for 48 hr; type: functional, Homo sapiens; summary of the method: as §2
# HeLa [13] = experiment: Tested for effect of compound on G2/M cell cycle phase and apoptosis in HeLa cells at a dose of 10E-8 for 72 hr; type: functional, Homo sapiens; summary of the method: as §2
# HeLa [14] = experiment: Tested for effect of compound on S cell cycle phase and apoptosis in HeLa cells at a dose of 10E-6 for 24 hr; type: functional, Homo sapiens; summary of the method: as §2
# HeLa [15] = experiment: Tested for effect of compound on S cell cycle phase and apoptosis in HeLa cells at a dose of 10E-6 for 48 hr; type: functional, Homo sapiens; summary of the method: as §2
# HeLa [16] = experiment: Tested for effect of compound on S cell cycle phase and apoptosis in HeLa cells at a dose of 10E-6 for 72 hr; type: functional, Homo sapiens; summary of the method: as §2
# HeLa [17] = experiment: Tested for effect of compound on S cell cycle phase and apoptosis in HeLa cells at a dose of 10E-7 for 24 hr; type: functional, Homo sapiens; summary of the method: as §2
# HeLa [18] = experiment: Tested for effect of compound on S cell cycle phase and apoptosis in HeLa cells at a dose of 10E-7 for 48 hr; type: functional, Homo sapiens; summary of the method: as §2
# HeLa [19] = experiment: Tested for effect of compound on S cell cycle phase and apoptosis in HeLa cells at a dose of 10E-7 for 72 hr; type: functional, Homo sapiens; summary of the method: as §2
# HeLa [20] = experiment: Tested for effect of compound on S cell cycle phase and apoptosis in HeLa cells at a dose of 10E-8 for 24 hr; type: functional, Homo sapiens; summary of the method: as §2
# HeLa [21] = experiment: Tested for effect of compound on S cell cycle phase and apoptosis in HeLa cells at a dose of 10E-8 for 48 hr; type: functional, Homo sapiens; summary of the method: as §2
# HeLa [22] = experiment: Tested for effect of compound on S cell cycle phase and apoptosis in HeLa cells at a dose of 10E-8 for 72 hr; type: functional, Homo sapiens; summary of the method: as §2
# HeLa [23] = experiment: Tested for effect of compound on G0/G1 cell cycle phase and apoptosis in HeLa cells at a dose of 10E-6 for 24 hr; type: functional, Homo sapiens; summary of the method: as §1
# HeLa [24] = experiment: Tested for effect of compound on G0/G1 cell cycle phase and apoptosis in HeLa cells at a dose of 10E-6 for 48 hr; type: functional, Homo sapiens; summary of the method: as §1
# HeLa [25] = experiment: Tested for effect of compound on G0/G1 cell cycle phase and apoptosis in HeLa cells at a dose of 10E-6 for 72 hr; type: functional, Homo sapiens; summary of the method: as §1
# HeLa [26] = experiment: Tested for effect of compound on G0/G1 cell cycle phase and apoptosis in HeLa cells at a dose of 10E-7 for 24 hr; type: functional, Homo sapiens; summary of the method: as §1
# HeLa [27] = experiment: Tested for effect of compound on G0/G1 cell cycle phase and apoptosis in HeLa cells at a dose of 10E-7 for 48 hr; type: functional, Homo sapiens; summary of the method: as §1
# HeLa [28] = experiment: Tested for effect of compound on G0/G1 cell cycle phase and apoptosis in HeLa cells at a dose of 10E-7 for 72 hr; type: functional, Homo sapiens; summary of the method: as §1
# HeLa [29] = experiment: Tested for effect of compound on G0/G1 cell cycle phase and apoptosis in HeLa cells at a dose of 10E-8 for 24 hr; type: functional, Homo sapiens; summary of the method: as §1
# HeLa [30] = experiment: Tested for effect of compound on G0/G1 cell cycle phase and apoptosis in HeLa cells at a dose of 10E-8 for 48 hr; type: functional, Homo sapiens; summary of the method: as §1
# HeLa [31] = experiment: Tested for effect of compound on G0/G1 cell cycle phase and apoptosis in HeLa cells at a dose of 10E-8 for 72 hr; type: functional, Homo sapiens; summary of the method: as §1
# HeLa [32] = experiment: Tested for effect of compound on G2/M cell cycle phase and apoptosis in HeLa cells at a dose of 10E-6 for 24 hr; type: functional, Homo sapiens; summary of the method: as §1
# HeLa [33] = experiment: Tested for effect of compound on G2/M cell cycle phase and apoptosis in HeLa cells at a dose of 10E-6 for 72 hr; type: functional, Homo sapiens; summary of the method: as §2
# HeLa [34] = experiment: Tested for effect of compound on G2/M cell cycle phase and apoptosis in HeLa cells at a dose of 10E-7 for 24 hr; type: functional, Homo sapiens; summary of the method: as §2
# HeLa [35] = experiment: Tested for effect of compound on G2/M cell cycle phase and apoptosis in HeLa cells at a dose of 10E-7 for 48 hr; type: functional, Homo sapiens; summary of the method: as §2
# SK-MEL-28 = experiment: Tested in vitro for antineoplastic activity against MEL-28 (human melanoma) tumor cell line; type: functional, cell-based
# Summary of the method: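 MEL-28 cells seeded at 2 × 10^4 cells/well in MEM–10% FCS containing graded compound concentrations. Incubated 4 days at 37 °C, 10% CO2, 98% humidity. Stained with crystal violet and inhibition judged against untreated controls, which were kept in exponential growth. Mean of duplicate wells.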
# [36] = Selectivity index is the ratio of IC50 of P-388 cell line to that of HT-29; type: functional
# P388 = experiment: Tested in vitro for antineoplastic activity against P-388 (lymphoid neoplasm from DBA/2 mouse) tumor cell line; type: functional, cell-based
# Summary of the method: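 P-388 cells seeded at 1 × 10^4 cells/well in MEM–10% FCS containing graded compound concentrations. Incubated 4 days at 37 °C, 10% CO2, 98% humidity. Inhibition scored by inverted microscopy against untreated controls, which were kept in exponential growth. Mean of duplicate wells.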
# HeLa [37] = experiment: Tested for effect of compound on G2/M cell cycle phase and apoptosis in HeLa cells at a dose of 10E-7 for 72 hr; type: functional, Homo sapiens; summary of the method: as §2
compound,measurement,setting,value
CCn1nccc1/N=C/C1=Cc2cc3c(cc2C(c2cc(OC)c(OC)c(OC)c2)[C@@H]1C(=O)OC)OCO3 (stereo partly specified),IC50,A549,960 nM
same,Activity,HeLa [1],49.4%
same,IC50,HT-29,48 nM
same,Activity,HeLa [2],2.1%
same,Activity,HeLa [3],23.8%
same,Activity,HeLa [4],39.6%
same,Activity,HeLa [5],1.8%
same,Activity,HeLa [6],1.9%
same,Activity,HeLa [7],5.6%
same,Activity,HeLa [8],1.3%
same,Activity,HeLa [9],1.7%
same,Activity,HeLa [10],2.3%
same,Activity,HeLa [11],24.1%
same,Activity,HeLa [12],28.2%
same,Activity,HeLa [13],25.4%
same,Activity,HeLa [14],9.6%
same,Activity,HeLa [15],10.8%
same,Activity,HeLa [16],8.1%
same,Activity,HeLa [17],18.3%
same,Activity,HeLa [18],13%
same,Activity,HeLa [19],12.3%
same,Activity,HeLa [20],18.2%
same,Activity,HeLa [21],14.1%
same,Activity,HeLa [22],12.2%
same,Activity,HeLa [23],6.8%
same,Activity,HeLa [24],16%
same,Activity,HeLa [25],31.3%
same,Activity,HeLa [26],55.6%
same,Activity,HeLa [27],49.5%
same,Activity,HeLa [28],37.7%
same,Activity,HeLa [29],56.4%
same,Activity,HeLa [30],56%
same,Activity,HeLa [31],60.1%
same,Activity,HeLa [32],81.5%
same,Activity,HeLa [33],21%
same,Activity,HeLa [34],24.3%
same,Activity,HeLa [35],35.6%
same,IC50,SK-MEL-28,960 nM
same,Selectivity index,[36],20
same,IC50,P388,960 nM
same,Activity,HeLa [37],44.4%
